The source made the active and inactive calls. The rule behind the calls is not given here.
Experiments:
[1] = molecular target: T1, Metabotropic glutamate receptor 5 (Rattus norvegicus, UniProt P31424); experiment: Displacement of [3H]MPEP from rat mGluR5
[2] = molecular target: T2, Metabotropic glutamate receptor 1 (Rattus norvegicus, UniProt P23385); experiment: Antagonist activity at rat mGluR1 expressed in cerebellar granule cells assessed as accumulation of [3H]inositol phosphate; type: functional, cell-based
T2 sequence (P23385 whole entry): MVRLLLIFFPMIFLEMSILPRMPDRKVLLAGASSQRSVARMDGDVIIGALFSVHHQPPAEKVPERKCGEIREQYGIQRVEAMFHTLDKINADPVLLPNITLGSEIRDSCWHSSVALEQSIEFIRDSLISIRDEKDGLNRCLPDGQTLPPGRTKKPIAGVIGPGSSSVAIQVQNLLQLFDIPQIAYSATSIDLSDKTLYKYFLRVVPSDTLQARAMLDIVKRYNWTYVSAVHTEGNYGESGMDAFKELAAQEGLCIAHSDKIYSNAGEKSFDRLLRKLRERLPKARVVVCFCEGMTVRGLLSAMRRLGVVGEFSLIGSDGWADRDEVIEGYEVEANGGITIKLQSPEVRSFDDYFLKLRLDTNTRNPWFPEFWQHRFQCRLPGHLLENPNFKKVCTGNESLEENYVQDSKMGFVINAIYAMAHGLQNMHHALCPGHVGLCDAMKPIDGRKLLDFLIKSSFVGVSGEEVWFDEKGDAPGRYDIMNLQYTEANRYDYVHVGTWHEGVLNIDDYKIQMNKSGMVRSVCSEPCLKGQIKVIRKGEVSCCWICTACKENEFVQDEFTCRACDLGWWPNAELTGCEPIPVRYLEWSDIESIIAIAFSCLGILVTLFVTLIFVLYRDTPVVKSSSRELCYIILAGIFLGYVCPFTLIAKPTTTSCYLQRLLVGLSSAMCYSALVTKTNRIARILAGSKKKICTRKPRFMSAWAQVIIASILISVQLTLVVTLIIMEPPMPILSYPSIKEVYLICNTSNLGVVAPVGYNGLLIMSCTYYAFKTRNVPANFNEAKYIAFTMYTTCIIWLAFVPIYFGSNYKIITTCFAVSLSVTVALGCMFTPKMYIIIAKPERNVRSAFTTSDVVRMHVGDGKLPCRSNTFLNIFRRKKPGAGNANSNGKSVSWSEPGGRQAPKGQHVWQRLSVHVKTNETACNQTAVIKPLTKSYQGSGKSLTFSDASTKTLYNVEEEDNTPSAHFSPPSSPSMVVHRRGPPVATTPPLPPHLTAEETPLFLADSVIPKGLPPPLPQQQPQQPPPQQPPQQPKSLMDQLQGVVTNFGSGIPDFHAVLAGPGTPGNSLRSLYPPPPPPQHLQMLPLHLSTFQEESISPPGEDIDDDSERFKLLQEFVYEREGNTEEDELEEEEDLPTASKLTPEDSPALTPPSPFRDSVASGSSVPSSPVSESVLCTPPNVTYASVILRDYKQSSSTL

[3] = molecular target: Metabotropic glutamate receptor 5 (Rattus norvegicus) (UniProt P31424); experiment: Displacement of [3H]MPEP from rat mGluR5 upto 10 uM
How it was run: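 Membranes were washed four times in 50 mM Tris-HCl pH 8.0 and resuspended in 50 mM Tris-HCl pH 7.5. 125–250 µg protein was incubated with 5 nM [3H]MPEP and test agent (up to 10 µM), up to 5% DMSO, 60 min at RT. Nonspecific binding: 10 µM MPEP. Filtered on glass fibre filters, rinsed with ice-cold buffer, then scintillation counted.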

[4] = molecular target: T2, Metabotropic glutamate receptor 1; experiment: (§1) Antagonist activity at rat mGluR1 by FLIPR assay; type: functional
[5] = molecular target: Metabotropic glutamate receptor 1 (Rattus norvegicus) (UniProt P23385); experiment: as §1; type: functional
Metabotropic glutamate receptor 1 (Rattus norvegicus), sequence (P23385 19-1199 limits assumed): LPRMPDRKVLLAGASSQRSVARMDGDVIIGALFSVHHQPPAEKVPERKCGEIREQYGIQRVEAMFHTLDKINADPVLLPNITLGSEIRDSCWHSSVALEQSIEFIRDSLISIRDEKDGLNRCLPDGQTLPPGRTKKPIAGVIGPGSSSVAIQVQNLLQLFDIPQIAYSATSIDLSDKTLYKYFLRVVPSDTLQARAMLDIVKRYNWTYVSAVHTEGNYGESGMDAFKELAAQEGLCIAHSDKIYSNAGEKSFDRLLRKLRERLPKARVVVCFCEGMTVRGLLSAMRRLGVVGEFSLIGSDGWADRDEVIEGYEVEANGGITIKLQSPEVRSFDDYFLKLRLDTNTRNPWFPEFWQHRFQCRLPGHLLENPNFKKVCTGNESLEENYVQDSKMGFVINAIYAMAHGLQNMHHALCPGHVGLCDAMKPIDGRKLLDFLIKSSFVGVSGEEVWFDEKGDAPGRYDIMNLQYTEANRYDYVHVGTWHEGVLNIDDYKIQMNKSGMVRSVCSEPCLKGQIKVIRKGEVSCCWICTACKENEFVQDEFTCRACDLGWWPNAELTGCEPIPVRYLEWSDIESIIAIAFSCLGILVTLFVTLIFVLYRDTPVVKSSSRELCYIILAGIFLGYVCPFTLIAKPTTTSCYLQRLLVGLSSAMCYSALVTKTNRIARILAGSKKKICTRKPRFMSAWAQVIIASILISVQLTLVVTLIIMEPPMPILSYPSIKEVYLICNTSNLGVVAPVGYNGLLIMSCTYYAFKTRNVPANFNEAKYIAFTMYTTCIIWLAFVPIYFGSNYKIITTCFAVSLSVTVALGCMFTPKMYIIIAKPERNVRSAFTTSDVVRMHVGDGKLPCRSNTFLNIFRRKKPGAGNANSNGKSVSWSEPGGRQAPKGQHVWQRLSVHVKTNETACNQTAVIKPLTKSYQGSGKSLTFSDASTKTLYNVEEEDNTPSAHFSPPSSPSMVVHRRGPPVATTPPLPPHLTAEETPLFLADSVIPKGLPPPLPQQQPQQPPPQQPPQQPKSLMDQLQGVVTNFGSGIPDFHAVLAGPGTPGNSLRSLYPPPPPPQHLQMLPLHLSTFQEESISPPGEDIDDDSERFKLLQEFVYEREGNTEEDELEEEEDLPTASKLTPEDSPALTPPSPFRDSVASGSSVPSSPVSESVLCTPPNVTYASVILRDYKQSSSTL

[6] = molecular target: Metabotropic glutamate receptor 5 (Rattus norvegicus) (UniProt P31424); experiment: Positive modulation of rat mGluR5 assessed as fold left shift of L-quisqualate EC50 by calcium FLIPR assay
[7] = molecular target: T1, Metabotropic glutamate receptor 5; experiment: Antagonist activity at mGluR5 in Sprague-Dawley rat astrocyte assessed as L-quisqualate induced potentiation of intracellular calcium level by FLIPR assay; type: functional, cell-based
[8] = molecular target: T3, Metabotropic glutamate receptor 5 (Homo sapiens, UniProt P41594); experiment: Antagonist activity at human mGluR5 expressed in CHO cells assessed as L-glutamate induced potentiation of intracellular calcium level by FLIPR assay; type: functional, cell-based
How it was run: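 Human mGluR5 FLIPR calcium assay. Cells were loaded with Ca-sensitive dye for 2 h at RT in HEPES-buffered saline, pH 7.3. The dye kit contained glutamic-pyruvate transferase, Na-pyruvate and pyridoxal phosphate to avoid glutamate build-up. Compounds were preincubated 5 min before L-glutamate, and the intracellular calcium rise was read as RFU.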
Target sequence in this assay (P41594 whole entry): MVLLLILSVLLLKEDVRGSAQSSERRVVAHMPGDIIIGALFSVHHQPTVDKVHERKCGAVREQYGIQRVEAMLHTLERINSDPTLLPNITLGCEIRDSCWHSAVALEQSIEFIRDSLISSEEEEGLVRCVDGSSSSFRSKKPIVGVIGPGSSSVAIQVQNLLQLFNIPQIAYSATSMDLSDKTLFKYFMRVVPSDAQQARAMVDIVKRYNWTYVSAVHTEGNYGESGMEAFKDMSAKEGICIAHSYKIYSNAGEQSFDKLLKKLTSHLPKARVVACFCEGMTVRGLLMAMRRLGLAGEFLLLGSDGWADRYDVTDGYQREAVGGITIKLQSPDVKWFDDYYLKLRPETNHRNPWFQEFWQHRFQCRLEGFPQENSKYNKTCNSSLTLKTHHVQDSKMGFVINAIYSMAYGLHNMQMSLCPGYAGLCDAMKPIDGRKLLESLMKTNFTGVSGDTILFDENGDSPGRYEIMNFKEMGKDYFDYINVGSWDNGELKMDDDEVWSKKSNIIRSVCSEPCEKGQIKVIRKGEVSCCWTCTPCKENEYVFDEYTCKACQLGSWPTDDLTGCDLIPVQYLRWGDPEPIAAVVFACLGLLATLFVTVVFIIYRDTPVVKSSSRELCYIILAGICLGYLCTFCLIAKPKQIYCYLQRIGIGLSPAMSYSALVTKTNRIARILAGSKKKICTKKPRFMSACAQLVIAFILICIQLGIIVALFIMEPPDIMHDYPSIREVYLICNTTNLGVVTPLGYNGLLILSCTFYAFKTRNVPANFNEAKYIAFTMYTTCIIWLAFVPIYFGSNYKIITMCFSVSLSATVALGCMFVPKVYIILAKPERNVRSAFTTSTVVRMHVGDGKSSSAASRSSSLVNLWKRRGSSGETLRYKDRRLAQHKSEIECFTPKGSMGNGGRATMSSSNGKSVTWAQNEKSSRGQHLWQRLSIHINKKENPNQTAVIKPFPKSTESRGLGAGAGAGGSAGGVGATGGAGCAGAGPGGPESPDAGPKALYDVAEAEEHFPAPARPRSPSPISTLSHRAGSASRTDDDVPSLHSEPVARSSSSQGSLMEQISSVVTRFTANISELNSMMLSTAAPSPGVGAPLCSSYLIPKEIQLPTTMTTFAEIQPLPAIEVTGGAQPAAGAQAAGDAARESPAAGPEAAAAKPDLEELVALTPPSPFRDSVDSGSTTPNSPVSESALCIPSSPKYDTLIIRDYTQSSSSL

[9] = molecular target: T3, Metabotropic glutamate receptor 5; experiment: Positive modulation of human mGluR5 assessed as fold left shift of L-glutamate EC50 by calcium FLIPR assay
Target sequence in this assay (P41594 21-1212 limits assumed): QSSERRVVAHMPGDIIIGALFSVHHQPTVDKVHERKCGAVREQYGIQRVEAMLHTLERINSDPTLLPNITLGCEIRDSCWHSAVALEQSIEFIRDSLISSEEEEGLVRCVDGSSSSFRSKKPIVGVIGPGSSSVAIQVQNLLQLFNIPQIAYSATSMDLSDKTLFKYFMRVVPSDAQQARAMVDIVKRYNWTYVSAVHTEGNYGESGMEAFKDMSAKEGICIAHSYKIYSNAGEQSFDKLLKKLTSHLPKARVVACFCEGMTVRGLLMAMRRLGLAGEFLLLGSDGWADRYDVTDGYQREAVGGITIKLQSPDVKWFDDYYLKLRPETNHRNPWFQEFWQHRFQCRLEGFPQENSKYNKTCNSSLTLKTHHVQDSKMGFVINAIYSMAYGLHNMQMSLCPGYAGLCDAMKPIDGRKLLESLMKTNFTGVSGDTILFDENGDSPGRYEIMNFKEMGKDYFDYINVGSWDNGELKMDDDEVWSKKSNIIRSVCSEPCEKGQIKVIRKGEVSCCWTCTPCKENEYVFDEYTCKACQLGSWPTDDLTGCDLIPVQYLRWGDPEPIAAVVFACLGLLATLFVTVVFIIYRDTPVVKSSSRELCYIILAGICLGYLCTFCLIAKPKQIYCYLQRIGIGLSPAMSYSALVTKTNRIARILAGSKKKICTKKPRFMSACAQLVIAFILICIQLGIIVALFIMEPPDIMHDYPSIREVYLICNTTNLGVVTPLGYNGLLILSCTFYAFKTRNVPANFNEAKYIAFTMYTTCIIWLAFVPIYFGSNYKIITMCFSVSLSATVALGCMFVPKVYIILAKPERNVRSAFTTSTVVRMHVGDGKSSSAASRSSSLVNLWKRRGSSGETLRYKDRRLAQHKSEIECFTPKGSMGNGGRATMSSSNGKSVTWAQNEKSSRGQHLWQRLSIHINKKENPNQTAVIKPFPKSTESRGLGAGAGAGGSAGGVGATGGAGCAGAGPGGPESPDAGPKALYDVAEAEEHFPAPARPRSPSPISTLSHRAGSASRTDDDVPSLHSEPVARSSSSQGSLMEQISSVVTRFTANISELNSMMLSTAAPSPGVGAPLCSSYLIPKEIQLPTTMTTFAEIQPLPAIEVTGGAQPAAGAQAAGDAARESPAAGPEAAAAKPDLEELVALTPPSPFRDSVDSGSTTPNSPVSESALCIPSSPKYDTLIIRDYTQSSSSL

[10] = molecular target: Metabotropic glutamate receptor 5 (Rattus norvegicus) (UniProt P31424); experiment: Reversal of antagonist activity at Sprague-Dawley rat astrocyte mGluR5 in presence of L-quisqualate mGluR5 agonist at 10 uM by FLIPR assay; type: functional
[11] = molecular target: T3, Metabotropic glutamate receptor 5; experiment: Reversal of antagonist activity at human mGluR5 expressed in CHO cells in presence of L-glutamate mGluR5 agonist at 10 uM by FLIPR assay; type: functional, cell-based
Target sequence in this assay (P41594 21-1212 limits assumed): as above

Structure (SMILES)	IC50 [1] [µM]	IC50 [2] [µM]	Activity [3]	other results
CC1(C)CC(=O)c2cc(C#N)c(N3CCN(c4ccccc4)CC3)nc2C1	–	0.13	inactive	–
CC1(C)CC(=O)c2cc(Cl)c(NC3CCCC3)nc2C1	–	–	–	IC50 [4]: 7.9 µM
CN(Cc1ccccc1)c1nc2c(cc1C#N)C(=O)CCC2	80	25	–	–
CN(Cc1ccccc1)c1nc2c(cc1C#N)C(=O)CC(C)(C)C2	–	5.3	inactive	–
C(#Cc1ccc2c(n1)CCCC2)c1ccccc1	0.51	–	–	Ki [1]: 1.5 µM
CC1(C)CC(=O)c2cc(C#N)c(NC3Cc4ccccc4C3)nc2C1	–	1.9	inactive	–
CC1(C)CC(=O)c2cc(N3CCOCC3)c(N3CC=C(c4ccc(F)cc4)CC3)nc2C1	–	–	inactive	IC50 [4]: 15 µM
CC1(C)CC(=O)c2cc(C#N)c(NC3CCCC3)nc2C1	49	0.078	–	–
O[C@@H]1CCCc2nc(C#Cc3ccccc3)ccc21	–	–	–	Ki [1]: 4.71 µM; Activity [6]: 3.1; EC50 [7]: 0.18 µM; EC50 [8]: 0.98 µM; Activity [9]: 2.5
CC1(C)CC(=O)c2cc(C#N)c(SCc3ccccc3)nc2C1	57	4.8	–	–
N#Cc1cc2c(nc1SCc1ccccc1)CCCC2=O	–	30	inactive	–
O=C(NC12CC3CC(CC(C3)C1)C2)c1cnccn1	–	7	–	–
O=C1CCCc2nc(OCc3ccccc3)ccc21	1.9	25	–	–
O=C(NC12CC3CC(CC(C3)C1)C2)c1cnc2ccccc2c1	–	0.052	–	–
CCCNc1nc2c(cc1C#N)C(=O)CC(C)(C)C2	–	2.3	inactive	–
CC1(C)CC(=O)c2cc([N+](=O)[O-])c(NC3CC=C(c4ccc(F)cc4)CC3)nc2C1 (stereo not given)	–	–	inactive	IC50 [4]: 12 µM
O[C@H]1CCCc2nc(C#Cc3ccccc3)ccc21	–	–	–	Ki [1]: 9.28 µM; Activity [6]: 2; EC50 [7]: 0.25 µM; EC50 [8]: 1.08 µM; Activity [9]: 2.5
N#Cc1cc2c(nc1NC1CCCCC1)CCCC2=O	–	3	inactive	–
CC1(C)CC(=O)c2cc(C(=O)O)c(NC3CCCC3)nc2C1	–	–	inactive	IC50 [4]: 23 µM
CC1(C)CC(=O)c2cc(-c3nn[nH]n3)c(NC3CCCC3)nc2C1	–	–	inactive	IC50 [4]: 13 µM
O=C(NC12CC3CC(CC(C3)C1)C2)c1cnc2ccccc2n1	–	0.005	–	–
CCCCNc1nc2c(cc1C#N)C(=O)CC(C)(C)C2	–	1.7	inactive	–
OC1CCCc2nc(C#Cc3ccccc3)ccc21 (stereo not given)	–	–	–	Ki [1]: 7.6 µM; Activity [6]: 2.2; EC50 [7]: 0.49 µM; EC50 [8]: 1.13 µM; Activity [9]: 2
O=C1CCCc2nc(C#Cc3ccccc3)ccc21	–	–	–	Activity [10]: Active; Ki [1]: 0.8 µM; Activity [6]: 2; EC50 [7]: 0.034 µM; Activity [11]: Active; Activity [9]: 3.2

The next lines start with results.

IC50 [1] [µM]	IC50 [2] [µM]	Activity [3]	Structure (SMILES)	other results
60	–	–	O=C1CCCc2nc(C#Cc3ccccn3)ccc21	Ki [1]: 2.36 µM
–	0.11	inactive	CC1(C)CC(=O)c2cc(C#N)c(N3CC=C(c4ccc(F)cc4)CC3)nc2C1	–
–	2.5	inactive	CC1(C)CC(=O)c2cc(C#N)c(NCc3ccccc3)nc2C1	–
–	–	inactive	CC1(C)CC(=O)c2cc(-c3cncnc3)c(NC3CCCC3)nc2C1	Activity [5]: inactive
–	2.6	inactive	CCCCCCNc1nc2c(cc1C#N)C(=O)CC(C)(C)C2	–
2.6	–	–	CC1(C)CC(=O)c2ccc(C#Cc3ccccn3)nc2C1	Ki [1]: 0.21 µM
–	0.44	–	O=C(NC12CC3CC(CC(C3)C1)C2)c1ccc2ccccc2n1	–
–	–	inactive	CC1(C)CC(=O)c2cc(C#N)c(NC34CC5CC(CC(C5)C3)C4)nc2C1	–
–	0.006	–	CCc1nc(C#N)c(N2CCc3ccccc3CC2)nc1C	–
–	0.16	inactive	CC1(C)CC(=O)c2cc(C#N)c(N3CCN(c4ccc(F)cc4)CC3)nc2C1	–
8.1	45	–	CC1(C)CC(=O)c2ccc(NCc3ccccc3)nc2C1	–
–	1.5	inactive	CC1(C)CC(=O)c2cc(C#N)c(N3CCc4ccccc4C3)nc2C1	–
37	≤ 1	–	CC1(C)CC(=O)c2cc(Br)c(N3CCN(c4ccc(F)cc4)CC3)nc2C1	–
4.6	–	–	COC(=O)c1ccc(C#Cc2ccccc2)nc1	Ki [1]: 1.4 µM
29	–	–	CC1(C)CC(=O)c2cc(Br)c(NC3CCCC3)nc2C1	Activity [5]: inactive
12	21	–	CC1(C)CC(=O)c2ccc(OCc3ccccc3)nc2C1	–
58	–	–	CN(C)C(=O)c1cc2c(nc1NC1CCCC1)CC(C)(C)CC2=O	IC50 [4]: 21 µM
0.023	–	–	CC1(C)CCc2nc(C#Cc3ccccc3)ccc2C1=O	Ki [1]: 0.051 µM
0.08	–	–	COC1CCCc2nc(C#Cc3ccccc3)ccc21 (stereo not given)	Ki [1]: 0.139 µM
–	10.4	inactive	O=C1CCCc2nc(N3CCN(c4ccccc4)CC3)ccc21	–
–	7.6	inactive	COc1ccc(N2CCN(c3nc4c(cc3C#N)C(=O)CC(C)(C)C4)CC2)cc1	–
–	< 1	inactive	CC1(C)CC(=O)c2cc(C#N)c(N3CC=C(c4ccccc4)CC3)nc2C1	–
–	4	inactive	CC1(C)CC(=O)c2cc(C#N)c(NC3CCCCC3)nc2C1	–
